In brackets after ≈: the same amount, converted by molar mass. Activity calls are given as the source filed them. No cut-off for these calls is given here.
Columns and labels:
Staphylococcus aureus = test: Antibacterial activity against Staphylococcus aureus ATCC 6538 after 17 hrs by resazurin dye based fluorimetric assay; format: functional, organism-based; conditions: ATCC 6538, 17 h
How it was run: (§1)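 Bacteria grown in Mueller Hinton broth; 5 × 10³ CFU/mL inoculum with compound at 64, 16, 4, 1 and 0.25 µM (DMSO final <1%), 37 °C for 17 h. Resazurin added, fluorescence read after 0.5 h (ex 550/em 590 nm). Growth normalised to untreated (100%) and medium-only (0%) wells; IC50 calculated.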

Escherichia coli [1] = test: Antibacterial activity against Escherichia coli ATCC 8739 after 17 hrs by resazurin dye based fluorimetric assay; format: functional, organism-based; conditions: ATCC 8739, ATCC 8739, 17 h; how it was run: as §1
[2] = system: Mycobacterium tuberculosis; test: Antitubercular activity against Mycobacterium tuberculosis H37Rv by MABA; format: functional
[3] = system: Mycobacterium tuberculosis; test: Antitubercular activity against Mycobacterium tuberculosis H37Rv by LORA; format: functional
[4] = Cytotoxicity against human MRC5 SV2 cells after 3 days by resazurin dye based fluorescence assay; format: cell-based; conditions: MRC-5 SV2, 72 h
How it was run: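 MRC-5SV2 fibroblasts in MEM with L-glutamine, NaHCO3, 5% inactivated FCS; 5 × 10³ inoculum with compound at 64–0.25 µM (4-fold steps, DMSO <1%), 37 °C, 5% CO2, 3 days. Resazurin added, fluorescence after 4 h (ex 550/em 590 nm). Viability relative to untreated and medium controls; IC50 calculated.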

Candida albicans = test: Antifungal activity against azole-resistant Candida albicans after 24 hrs by resazurin dye based fluorimetric assay; format: functional, organism-based
How it was run: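 Inoculum 5 × 10³ CFU/mL in RPMI-1640 with Mops buffer and glucose. Tested at 64, 16, 4, 1 and 0.25 µM from DMSO stocks, final DMSO <1%. Incubated 24 h at 37 °C, then resazurin added and fluorescence read after 0.5 h (ex 550/em 590 nm). Growth normalized to untreated (100%) and medium-only (0%) wells; IC50 calculated. Flucytosine positive control.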

Trypanosoma cruzi = test: Antitrypanosomal activity against beta-galactosidase expressing nifurtimox-sensitive Trypanosoma cruzi Tulahuen CL2 infected in human MRC5 SV2 cells assessed as reduction in parasite burden after 168 hrs by CPRG and Nonidet based spectrophotometric analysis; format: functional, organism-based; conditions: Tulahuen CL2, MRC-5 SV2, 168 h
How it was run: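 MRC-5 cells (4·10³/well) plus 4·10⁴ parasites per well with compound at 64–0.25 µM, 37 °C, 5% CO2 for 7 days. CPRG/Nonidet in PBS added; absorbance at 540 nm after 4 h. Percent burden reduction versus untreated-infected and uninfected controls; IC50 calculated.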

Trypanosoma brucei = test: Antitrypanosomal activity against suramin-sensitive Trypanosoma brucei Squib 427 assessed as parasite growth inhibition after 72 hrs by resazurin assay; format: functional, organism-based; conditions: Squib 427, 72 h
How it was run: (§2)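 Bloodstream parasites in HMI-9 with 10% inactivated FCS; 1.5 × 10³ (T. brucei) or 4 × 10³ (T. rhodesiense) per well, compound 64–0.25 µM, 37 °C, 5% CO2, 3 days. Resazurin (50 µg/mL) added; fluorescence read after 24 h (T. brucei) or 6 h (T. rhodesiense), ex 550/em 590 nm. IC50 from % growth inhibition.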

[5] = system: Trypanosoma brucei rhodesiense; test: Antitrypanosomal activity against Trypanosoma brucei rhodesiense STIB 900 assessed as parasite growth inhibition after 72 hrs by resazurin assay; format: functional, organism-based; conditions: STIB 900, 72 h; how it was run: as §2
Leishmania infantum = test: Antileishmanial activity against amastigote stage of Leishmania infantum MHOM/MA(BE)/67 infected in mouse primary peritoneal macrophages assessed as decrease in parasite burden after 5 days by Giemsa staining-based microscopic method; format: functional, organism-based; conditions: MHOM/MA(BE)/67, 120 h
How it was run: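 Amastigotes purified from infected hamster spleen; starch-stimulated mouse peritoneal macrophages (3·10⁴/well) infected with 4.5·10⁵ parasites in supplemented RPMI-1640. Compound (64–0.25 µM) added 2 h post-infection; 5 days, 37 °C, 5% CO2. Amastigotes per macrophage counted microscopically after 10% Giemsa staining; % burden reduction versus controls, IC50 calculated.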

[6] = system: Staphylococcus epidermidis; test: Antibiofilm activity against Staphylococcus epidermidis ATCC 35984 at 125 uM by safranin staining based assay relative to control; format: functional
[7] = system: Staphylococcus epidermidis; test: Growth inhibition of Staphylococcus epidermidis ATCC 35984; format: functional, organism-based
Pseudomonas aeruginosa [8] = test: Antibiofilm activity against Pseudomonas aeruginosa CUCG 56489 at 250 uM by safranin staining based assay relative to control; format: functional
Escherichia coli [9] = test: Antibiofilm activity against Escherichia coli clinical isolates at 500 uM by safranin staining based assay relative to control; format: functional
Escherichia coli [10] = test: Growth inhibition of Escherichia coli clinical isolates at 500 uM; format: functional; conditions: read-out: GI
[11] = system: Staphylococcus epidermidis; test: Antibiofilm activity against Staphylococcus epidermidis ATCC 35984 up to 1000 uM by safranin staining based assay; format: functional, organism-based
Pseudomonas aeruginosa [12] = test: Antibiofilm activity against Pseudomonas aeruginosa CUCG 56489 up to 1000 uM by safranin staining based assay; format: functional, organism-based
Escherichia coli [13] = test: Antibiofilm activity against Escherichia coli clinical isolates at 1 mM by safranin staining based assay relative to control; format: functional

C[C@H]1c2cccc(O)c2C(=O)C2=C(O)[C@]3(O)C(=O)C(C(N)=O)=C(O)[C@@H](N(C)C)[C@@H]3[C@@H](O)[C@@H]21 [DOXYCYCLINE] showed an IC50 (Staphylococcus aureus) of 0.03 µM and an IC50 (Escherichia coli [1]) of 0.58 µM.

With NNC(=O)c1ccncc1 [ISONIAZID] the MIC [2] was 0.48 mg/L (≈ 3.5 µM) and the MIC [3] was > 128 mg/L.

Compound CC/C(=C(\c1ccccc1)c1ccc(OCCN(C)C)cc1)c1ccccc1 [TAMOXIFEN] has an IC50 [4] of 11.2 µM.

For CC(C)=CCC/C(C)=C/CC/C(C)=C/CC/C(C)=C/C[n+]1cn(C)c2nc[nH]/c(=N\O)c21.[Br-], the IC50 (Staphylococcus aureus) was 1.89 µM, the IC50 (Escherichia coli [1]) was > 64 µM and the IC50 (Candida albicans) was 2 µM. The IC50 (Trypanosoma cruzi) was 0.54 µM, the IC50 (Trypanosoma brucei) was 2.01 µM and the IC50 [5] was 0.5 µM. For the same compound, the IC50 (Leishmania infantum) was 2.16 µM, the MIC [2] was 11.3 mg/L and the MIC [3] was 15.3 mg/L. For the same compound, the IC50 [4] was 1.9 µM, the Activity [6] was 90% and the IC50 [7] was 125 µM. The Activity (Pseudomonas aeruginosa [8]) was 40 - 50%, the Activity (Escherichia coli [9]) was 70% and the inhibition of growth at 500 µM (Escherichia coli [10]) was 20%.

For CCCCCCCCCCCCCCCCOP(=O)([O-])OCC[N+](C)(C)C [MILTEFOSINE], the IC50 (Leishmania infantum) was 11.8 µM.

With CC(C)=CCC/C(C)=C/C[n+]1cn(C)c2nc[nH]/c(=N\O)c21.[Br-] the IC50 (Staphylococcus aureus) was > 64 µM, the IC50 (Escherichia coli [1]) was > 64 µM and the IC50 (Candida albicans) was > 64 µM. It also gave an IC50 (Trypanosoma cruzi) of 11.5 µM, an IC50 (Trypanosoma brucei) of 28 µM and an IC50 [5] of 8.06 µM. For the same compound, the IC50 (Leishmania infantum) was 20.3 µM, the MIC [2] was > 50 mg/L and the MIC [3] was > 50 mg/L. The IC50 [4] was > 64 µM, the Activity [11] was “inactive” and the Activity (Pseudomonas aeruginosa [12]) was “inactive”. The Activity (Escherichia coli [13]) was 50%.

With O=C(Cn1ccnc1[N+](=O)[O-])NCc1ccccc1 [BENZNIDAZOLE] the IC50 (Trypanosoma cruzi) was 2.69 µM.

With Nc1nc(=O)[nH]cc1F [FLUCYTOSINE] the IC50 (Candida albicans) was 0.41 µM.

With Cc1ccc(C(=O)Nc2ccc(S(=O)(=O)O)c3cc(S(=O)(=O)O)cc(S(=O)(=O)O)c23)cc1NC(=O)c1cccc(NC(=O)Nc2cccc(C(=O)Nc3cc(C(=O)Nc4ccc(S(=O)(=O)O)c5cc(S(=O)(=O)O)cc(S(=O)(=O)O)c45)ccc3C)c2)c1 [SURAMIN] the IC50 (Trypanosoma brucei) was 0.02 µM and the IC50 [5] was 0.03 µM.
